From PubChem
WNV protease inh = inhibitors of West Nile virus NS2B-NS3 protease | z-score (test concentration not listed) | WNV NS2B-NS3 protease, fluorogenic substrate Ex360/Em465; active compounds read low | 65,000 tested, 0.18% active; in the data active means z-score below about -3
E coli WT exp = blocks growth of wild type E. coli BW25113; OD600 absorbance; growth inhibition, % at 100 µM; 98,000 tested, 0.15% active;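 active means growth inhibition above about 50% at one test dose, limit read from the data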;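 further: growth measured after 20 h incubation at 37 °C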
AP complement = alternative pathway complement inhibition, orthogonal assay | Human serum alternative complement pathway, LPS-coated ELISA, C3 deposition; tested in compound mixtures | inhibition, % at 5 µM | 62,000 tested, 0.08% active;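 active means inhibition above 30% in each of the two pooled mixtures holding the compound, so the lower value exceeds 30%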;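 further: 0% = serum in Mg-EGTA without compound and 100% = EDTA serum blank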
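Test system – human serum alternative complement pathway, C3 deposition on LPS-coated wells · Buffer or medium – diluted human serum in Mg2+-EGTA GVB++ · Compound dosing – 5 µM each compound, pools of ten, 50 µM per pool · Schedule – 1 h serum-compound exposure at 37 °C · Measured by – Anti-C3 ELISA, OD 450 nm · Read-out basis – percent inhibition of C3 deposition onto LPS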
Ecoli tolC = growth inhibitors of E. coli BW25113 tolC mutant | OD615 | AID 573 | 65,000 tested, 2.2% active | growth inhibition, % at 10 µM (by protocol);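 active means growth inhibition at or above a cutoff equal to the mean over every tested compound plus 3 SD, cut at about 60% in these data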;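 further: growth measured after 20 h incubation at 37 °C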
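Test system: tolC-deleted E. coli BW25113 | Medium: LB with kanamycin 50 µg/mL | Compound dosing: Single concentration, 10 µM final per compound | Schedule: 37 °C, 20 h exposure | Measured by: OD at 615 nm | Evaluation: Percent growth inhibition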
M1 antag = antagonists of rat M1 muscarinic receptor. AID 628. P08482. B-score at 10 µM. 64,000 tested, 3.4% active. CHO-M1 cells, Fluo-4 calcium, ACh EC80 antagonist mode; active compounds read low;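 active means calcium fluorescence response, raw or row-and-column corrected B-score, differing from the plate sample mean either way at a set confidence level, mostly lower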
Target sequence (P08482 whole entry, looked up): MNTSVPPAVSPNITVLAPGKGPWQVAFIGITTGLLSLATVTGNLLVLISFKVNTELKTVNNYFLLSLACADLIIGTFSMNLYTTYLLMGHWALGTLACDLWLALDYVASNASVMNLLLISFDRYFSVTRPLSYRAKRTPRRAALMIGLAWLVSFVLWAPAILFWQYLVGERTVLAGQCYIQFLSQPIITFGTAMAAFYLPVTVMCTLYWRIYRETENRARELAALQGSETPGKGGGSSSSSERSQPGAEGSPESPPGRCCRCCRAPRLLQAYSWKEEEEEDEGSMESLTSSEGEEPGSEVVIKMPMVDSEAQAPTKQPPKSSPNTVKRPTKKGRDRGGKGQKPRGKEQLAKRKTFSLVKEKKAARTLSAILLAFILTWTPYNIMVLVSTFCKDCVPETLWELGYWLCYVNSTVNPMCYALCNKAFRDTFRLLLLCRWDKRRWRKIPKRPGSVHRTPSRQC
M1 agonist = agonists of M1 muscarinic receptor. CHO-M1 cells, Fluo-4 calcium fluorescence, agonist mode; active compounds read high. B-score at 10 µM. 64,000 tested, 3% active;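 active means fluorescence rise, raw or as B-score row- and column-corrected plate score, outside the 99.7% band of its plate's samples, either direction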
M1 antag confirm = M1 muscarinic receptor (rat) antagonism, confirmed | shares compounds with M1 antag | CHO-M1 cells, Fluo-4 calcium, ACh EC80 antagonism; active compounds read low | calcium response (max-min fluorescence) at 10 µM | 1,700 tested, 43% active | AID 677;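 active means calcium response below the same-plate mean of wells given acetylcholine alone at its 80%-effect dose, minus 3 SD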;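 further: raw fluorescence intensity difference in arbitrary instrument units and not normalized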
mGluR4 antag = selectivity test for M1 antagonists: human mGluR4 receptor. shares compounds with M1 antag. CHO-mGluR4 calcium flux, Fluo-4 fluorescence, glutamate EC80; active compounds read low. fluorescence response (max-min) at 10 µM. 1,700 tested, 0.9% active;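 active means fluorescence response below the plate's average for near-maximal glutamate wells, less 3 SD of those wells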;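 further: raw unnormalized fluorescence span taken in the window right after glutamate addition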
Numbers without * were called inactive; . = no result shown. Rows were chosen to be rich in hits. Some 5.2% of all compounds tested hit in one or more screens of this group.

SMILES	WNV protease inh	E coli WT exp	AP complement	Ecoli tolC	M1 antag	M1 agonist	M1 antag confirm	mGluR4 antag
O=C(c1cc2n(n1)C(C(F)(F)F)CC(c1ccco1)N2)N1CCN(c2ccccn2)CC1 (stereo not given)	0.9	-13.0	-15.4	2.4	0.0869	0.0687	.	.
CC1CC(C)CN(C(=O)Cn2c(=O)n(CCCCC(=O)NCc3ccco3)c(=O)c3ccccc32)C1 (stereo not given)	0.07	1.0	8.9	-7.3	.	.	.	.
CCN1CCCC1CNC(=O)CS(=O)(=O)Cc1nc(-c2ccccc2C)oc1C (stereo not given)	-0.74	0.0	14.5	-9.9	-0.0714	-1.56	.	.
COc1cc2ccccc2c2c1CCCC2=O	.	8.0	.	.	.	.	.	.
CC(=O)Nc1ccc(CN2CCCCCCC2)cc1	-0.19	-4.0	-3.0	-22.9	-1.89*	-0.25	488*	208
CCN(CC)CCOc1cccc(C(C)C)c1	-1.14	8.0	2.5	-14.7	-4.53*	-0.0289	294*	213
O=C(/C=C1\NCC2c3ccccc3CCN2C1=O)c1ccccc1 (stereo not given)	.	-6.0	.	.	.	.	.	.
CCN(CC)CCOCCOc1cc(C)c(Cl)c(C)c1	.	-2.0	.	.	.	.	.	.
Cn1c(=O)n(C/C=C/c2ccccc2)c(=O)c2c1nc1n2CCCN1Cc1ccccc1	-0.43	-8.0	14.0	23.5	0.264	0.0798	.	.
COc1ccc(C2CC(=O)c3cnc(NC(=O)c4ccccc4)nc3C2)c(OC)c1 (stereo not given)	0.23	0.0	15.3	5.8	-0.0535	-0.234	.	.
CCN(CC)CCOC(=O)C(c1ccccc1)c1ccccc1	-0.43	.	26.2	9.0	-12.7*	0.144	18.8*	240
COc1ccc(C(=O)NC(Nc2ccccc2)C(Cl)(Cl)Cl)cc1 (stereo not given)	.	-5.0	.	.	.	.	.	.
COc1ccc(-c2noc(CSc3nc(N)c(-c4ccccc4)c(=O)[nH]3)n2)cc1	-0.87	-11.0	2.6	11.7	-3.37*	0.93	628	290
CCn1c(COc2cccc(OC)c2)nnc1SCC(=O)Nc1cc(OC)ccc1OC	0.14	-5.0	-2.3	1.1	-0.0744	-0.00517	.	.
Cc1ccc(S(=O)(=O)N2CCC(C(=O)NCCN3CCCCCC3)CC2)cc1	-0.22	0.0	7.1	-18.5	-3.55*	-0.473	527*	217
CCS(=O)(=O)c1nc2ccccc2n1CC(=O)N1CCOCC1	0.44	2.0	5.5	-0.7	-2.67*	-0.86	689	213
Cc1ccc(CN2C3=NCCCN3c3ccccc32)cc1	1.29	11.0	26.0	3.5	-2.81*	0.786	419	212
O=C(Nc1c(-c2ccccc2)nc2sccn12)c1ccccc1	-0.61	10.0	10.0	-3.9	0.499	-1.45	.	.
Cc1ccc(NC(=O)c2ccccc2N(C)S(C)(=O)=O)cc1C	.	1.0	.	.	.	.	.	.
O=C(Cn1ncc2ccccc21)N1CCc2ccccc21	0.12	10.0	19.9	-2.8	-2.31*	0.0567	693	252
Cc1cc(N2CCN(c3ccccn3)CC2)n2c(nc3ccccc32)c1C#N	1.91	-5.0	-6.3	21.8	-2.2*	3.13	576	127*
CC1CCN(Cc2ccc(NC(=O)C3CCN(c4nnc(-n5cccc5)s4)CC3)cc2)CC1	-0.51	0.0	6.9	6.4	-12.6*	-0.715	14.8*	220
Cc1ccc(C(=O)COC(=O)CCC(=O)Nc2cccc(Cl)c2)cc1[N+](=O)[O-]	.	-7.0	.	.	.	.	.	.
O=[N+]([O-])c1cc(C(F)(F)F)ccc1NCCNC(=S)Nc1ccc(Cl)cc1	.	3.0	.	.	.	.	.	.
CN1C(=O)NC(c2ccc(O)cc2)C(C(=O)c2cccs2)C1(O)C(F)(F)F (stereo not given)	0.2	80.0*	16.2	58.1	-3.35*	-0.0407	433	183
SMILES	WNV protease inh	E coli WT exp	AP complement	Ecoli tolC	M1 antag	M1 agonist	M1 antag confirm	mGluR4 antag
COc1ccc(CNC(=O)C(C#N)c2nc3ccccc3nc2N2CCN(C)CC2)cc1 (stereo not given)	1.01	-9.0	14.5	12.1	-0.821	0.429	.	.
O=C(NC1CCCCC1)n1c(=O)oc2ccccc21	-0.45	8.0	-2.0	-14.2	-14.6*	-0.149	703	207
COc1ccc(C(C(=O)OC(C)CN(C)C)c2ccccc2)cc1 (stereo not given)	0.08	3.0	3.6	-17.8	-2.97*	-0.142	333*	214
CN1CCN(c2nc(-c3cccnc3)nc3ccccc23)CC1	-0.89	11.0	.	0.0	-0.0137	0.00103	.	.
CCc1nc(NCc2ccco2)c2oc3ccccc3c2n1	-0.51	4.0	8.2	12.8	-3.94*	-0.00886	581	213
COc1ccc(Cl)cc1N(CC(=O)Nc1cccc(SC)c1)S(C)(=O)=O	.	-17.0	.	.	.	.	.	.
CCc1cccc(C)c1NC(=O)CSc1nnc(-c2cc3cc(Br)ccc3o2)n1CC	0.41	-6.0	-1.3	16.6	-2.82*	-0.751	584	246
O=C(CCN1C(=O)c2ccccc2C1=O)N1CCC(c2ccccc2)C1 (stereo not given)	-0.59	8.0	14.3	7.6	0.283	0.126	.	.
CCOC(=O)c1cnc2c(Cl)c(Cl)ccc2c1N1CCN(C)CC1	-0.82	-1.0	-0.8	14.3	-3.13*	-0.524	511	211
COC(=O)/C=c1/sc2nc3ccccc3n2c1=O	-0.67	5.0	17.4	-21.3	-2.48*	-0.78	593	251
CCC(=O)c1ccc(OCC(O)CN(C)C2CCCCC2)cc1 (stereo not given)	-0.23	-5.0	2.2	-2.2	-5.47*	0.53	480*	235
CCOc1ccccc1NC(=O)C1CCN(S(=O)(=O)c2cccc3cccnc23)CC1	-1.73	-5.0	27.7	-1.1	0.0856	1.67	.	.
CCCCNC(=O)c1cc2c(=O)n3cccc(C)c3nc2n(CCN2CCOCC2)c1=N	2.47	3.0	-7.7	7.0	.	.	.	.
Cc1onc(-c2c(Cl)cccc2Cl)c1C(=O)N1CCc2ccccc21	0.06	-14.0	0.8	18.6	-8.3*	0.498	120*	226
O=C(c1ccc(CNS(=O)(=O)c2ccccc2)cc1)N1CCN(c2ccccn2)CC1	-0.08	6.0	-0.8	-7.9	-0.312	-0.686	.	.
COc1cccc(C2=CC(c3ccccc3)n3nnnc3N2)c1 (stereo not given)	0.5	0.0	.	6.7	0.00496	-0.524	.	.
O=c1c2ccccc2[nH]c(=S)n1CCN1CCN(Cc2ccccc2)CC1	-0.73	4.0	14.6	16.3	-4.23*	-0.257	508*	176
COCCNC(=O)c1onc(CSc2ccc(C(C)C)cc2)c1C(=O)O	.	-13.0	.	.	.	.	.	.
CN1CCN(C2=Nc3ccccc3Oc3ccc(Cl)cc32)CC1	-0.59	.	18.1	7.2	-12.8*	0.265	14.9*	267
CCCCNC(=O)N1CCOCCOCCN(C(=O)NCCCC)CCOCC1	0.84	3.0	.	8.0	-2.32*	0.0591	589	244
